H9c2 TAG inh: reduces triacylglycerol accumulation in H9c2 cells | hit rate 0.66% among 230,000 | inhibition, % at 12.5 µM | Nile Red lipid (TAG) fluorescence; cells loaded with 200 µM oleic acid | AID 651582;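 active means pattern-corrected inhibition of lipid staining of at least 50% with the nuclear-stain viability signal not falling by more than 50%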;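 further: 0% = DMSO wells and 100% = triacsin C control wells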
A1 inh: inhibitors of the anti-apoptotic protein A1, read as caspase activation; MEF A1-2A-BIM cells, Caspase-Glo 3/7 luminescence, 3 h; percent of clofoctol response, vehicle zero; caspase activation, % (no concentration beside the values); hit rate 0.066% among 330,000;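 active means over half of replicate activation scores above 10%, or exactly half above 10 with the replicate mean above 10; inconclusive means replicate mean below 10 yet half the replicates above 10; inactive means over half of replicates below 10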
Beta apoptosis: blocks beta cell apoptosis; hit rate 0.8% among 300,000; protection from apoptosis, % (concentration not given with the values); INS-1E cytokine-induced death, ATP luminescence, 48 h; percent of positive-control rescue, neutral wells zero;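 active means Every replicate reaches about 75%, or at least half do and their mean reaches it too, limit read from the data; inconclusive means At least half of replicates reach the limit but their mean does not; inactive means Under half of replicates reach the limit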;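 further: 0% = cytokine-treated negative control wells and 100% = positive control rescue; higher means more ATP so stronger rescue from cytokine killing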
Calb FLC: affects C. albicans growth with fluconazole; growth inhibition, % (concentration not given with the values); hit rate 0.57% among 300,000; AID 1979; C. albicans CaCi-2 + fluconazole, Alamar Blue growth, 48 h;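 active means growth inhibition above about 58% in most replicates, limit read from the data, passing the limit was not always enough; inconclusive means exactly half the replicates above a set limit; inactive means most replicates below a set limit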;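 further: all wells also contain fluconazole at 8 µg/ml as a sub-toxic cotreatment; 0% = median of DMSO wells and 100% = median of geldanamycin control wells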
T cruzi inh: blocks replication of Trypanosoma cruzi; T. cruzi beta-gal in NIH3T3, luminescence, 90 h; AID 1885; inhibition, % (concentration not given with the values); hit rate 1.4% among 300,000;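 active means mean inhibition across valid replicates above about 55%, limit read from the data; inconclusive means mean below that limit but half or more replicates reach it; inactive means mean below it, under half of replicates reach it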;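 further: signal also drops with host cell toxicity which is not excluded here; 0% = plate median of DMSO wells and 100% = zero luminescence signal; higher percent means less beta-gal luminescence so fewer parasites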
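compound dosing = single 50 nL compound addition per well in DMSO | material = NIH/3T3 host cells with β-galactosidase reporter T. cruzi | input = 5,000 host fibroblasts per well | timing = ≥90 h infection period, 3 h prior cell attachment | read-out basis = percent inhibition of parasite-derived β-gal signal | detection = GalScreen β-gal luminescence, detergent lysis, 60 min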
CSC inhib: blocks cancer stem cells; cancer stem cell-like cells viability, luminescence; inhibition, % at 7.5 µM; hit rate 1.1% among 300,000; in the data active means inhibition above about 75%; inconclusive means no clear call, values can overlap the other calls; tested in HMLE shEcad cells
Active calls of the source: *; ? = inconclusive; / = no result shown; + = active, no number. Compounds with a hit are over-represented: about 3.1% of the library has one in this group of screens.

SMILES | H9c2 TAG inh | A1 inh | Beta apoptosis | Calb FLC | T cruzi inh | CSC inhib
Cc1cc(Nc2nc3ccccc3[nH]c2=O)n(-c2ccccc2)n1 | 5 | 1 | -12 | / | / | 9
CC1CCC(NC(=O)CCNC(=O)c2ccccc2)CC1 (stereo unspecified) | -8 | 0 | -8 | 107* | -8 | -1
CCOC(=O)Nc1nc(-c2ccccc2)c(C(=O)c2ccc(Cl)cc2)s1 | 59* | 1 | 19 | 55 | 22 | 81*
Cc1ccc2c(c1)=N/C(=N\c1[nH]c(O)c3ccccc13)N=2 | 23 | / | / | / | / | /
O=C(NC12CC3CC(CC(C3)C1)C2)c1ccc(-c2ccccc2Cl)o1 | -10 | 0 | 16 | 6 | ? | 125*
O=C(/C(=C/c1ccc(Cl)cc1)c1nc2ccccc2[nH]1)c1cccs1 | / | 2 | 126* | 35 | 59* | 93*
Cc1ccc2nc(NC(=O)c3ccc(NS(=O)(=O)c4cccs4)cc3)sc2c1 | / | 0 | -5 | -5 | 4 | 104*
CCOc1ccc(NC(=O)c2ccc3c(c2)S(=O)(=O)N=C2CCCCCN23)cc1 | 6 | / | / | / | / | /
O=C(N/N=C\c1ccc([N+](=O)[O-])o1)c1cncc(Br)c1 | 11 | 1 | / | -2 | 58* | 3
CSc1ccccc1C(=O)Nc1nc2ccccc2[nH]1 | 2 | -4 | 6 | 15 | -15 | 1
Cc1ccc(-c2c(C#N)c(N)n3c(nc4ccccc43)c2C#N)cc1 | -4 | ? | 80* | -3 | 26 | 71
Cc1ccc(NS(=O)(=O)c2ccc(Cl)c(C(=O)Nc3ccccc3-c3nc4ccccc4[nH]3)c2)cc1C | 18 | 0 | 10 | 4 | 68* | +
O=C(COC(=O)CC1SC(N2CCCC2)=NC1=O)Nc1c(F)c(F)c(F)c(F)c1F (stereo unspecified) | 15 | 0 | -1 | / | / | /
COC(=O)c1ccc(OC)c(CN2CCCN(Cc3ccc(F)cc3)S2(=O)=O)c1 | / | 0 | 1 | 4 | 57* | 22
COc1ccc(/C(C)=N/N=C(N)N)c(O)c1 | 0 | 1 | -4 | 14 | 11 | -6
O=C(N/N=C\c1ccc(F)cc1)c1ccc(Cn2cc(Br)c([N+](=O)[O-])n2)o1 | / | -1 | 0 | -7 | 61* | 68
COC(=O)c1ccc(Oc2ccc3nnc(C)n3n2)cc1 | 3 | 1 | -1 | -1 | -3 | 0
Cc1ccc(NC(=O)/C=C/c2ccc([N+](=O)[O-])s2)c(C)c1 | / | 1 | 106* | 2 | 42 | 107*
O=C(NCc1ccccc1)N1CCNCC1 | -14 | 1 | -4 | 9 | -1 | -13
C=C[C@H](Cc1ccccc1)N(Cc1ccccc1)S(=O)(=O)N(Cc1ccccc1)[C@H](C=C)Cc1ccccc1 | -28 | 2 | 82* | / | / | 21
CN1C[C@@H]2C(c3ccccc3)C3(c4ccccc4)CC2(C3)[C@H]1c1ccccc1 (stereo partly specified) | / | 0 | 0 | 110* | 20 | -8
CN(CCOc1ccccc1)CC(=O)Nc1ccc(Cl)c(S(=O)(=O)N(C)C)c1 | -16 | 1 | -4 | 22 | 67* | -6
COc1ccc(CC(=O)NCC(C)(C)N2CCOCC2)cc1 | / | 1 | -6 | -12 | 3 | -1
O=Nc1c(-c2cccc([N+](=O)[O-])c2)nc2ncccn12 | 3 | 0 | 14 | 94* | 20 | 4
CCOc1ncccc1C(=O)OCc1csc(CC(=O)Nc2ccccc2C)n1 | 0 | / | / | / | / | /
SMILES | H9c2 TAG inh | A1 inh | Beta apoptosis | Calb FLC | T cruzi inh | CSC inhib
Cc1ccc(C)c2[nH]c(=O)c(CCNC(=O)CCc3ccccc3)cc12 | -3 | 0 | 6 | -6 | 9 | -7
Cc1cc(C)c(O)c(-c2cc(C(=O)Nc3cccnc3)[nH]n2)c1 | 12 | -6 | -4 | -9 | -13 | 47
COc1ccccc1-n1c(C)cc(SC)c(C(C)=O)c1=S | -25 | 0 | 0 | 86* | -2 | 10
CCn1c(C)nc2cc(C(=O)N/N=C/c3cccc(O)c3O)ccc21 | 12 | 0 | 76* | 23 | -24 | -5
Cc1cc(C(C#N)c2cccc(Cl)c2)n2ncnc2n1 (stereo unspecified) | -9 | 0 | 8 | 96* | -5 | 23
O/C(=C\c1nc2ccccc2[nH]1)c1cccs1 | / | 0 | -5 | 7 | 4 | /
Cc1ccccc1CSc1nnc(-c2cccs2)n1Cc1ccco1 | 14 | 0 | -2 | 25 | 27 | 3
Cc1ccc(S(=O)(=O)CC(=O)N(CCCN(C)C)c2nc3ccc(C)cc3s2)cc1 | 5 | 1 | -5 | -4 | 65* | 7
CCOC(=O)C1=C(COC(=O)CSc2ccc(C)cc2C)NC(=O)NC1C (stereo unspecified) | -7 | / | / | / | / | /
CC(C)(C)C(=O)Cn1ncc(Cl)c(Cl)c1=O | / | / | / | -9 | -4 | /
COc1cccc(CNc2ccc3c(c2)CCC3)c1 | / | 0 | 6 | -21 | 60* | 6
Cn1cnnc1SCC(=O)NC1CCCN(Cc2ccc(Cl)cc2)C1 (stereo unspecified) | 11 | 0 | -5 | -2 | 25 | -1
O=S(=O)(c1ccc(Cl)cc1)N1c2ccccc2Oc2nc3ccccc3nc21 | -12 | 0 | 6 | -5 | 28 | 38
CCOc1ccc(CN2CCC(n3nccc3NC(=O)c3ccccc3OC)CC2)cc1 | -6 | 0 | 7 | -5 | 62* | -5
Cc1ccc(C(=O)N/N=C\c2ccc([N+](=O)[O-])s2)cn1 | / | 0 | 6 | -5 | ? | 17
CC(=O)c1c(C)[nH]c(C(=O)NCCc2c[nH]c3ccccc23)c1C | / | -1 | 5 | -1 | 5 | -10
C=CCNc1nc(-c2ccccn2)nnc1-c1ccccc1 | -94 | -1 | 4 | -88 | 69* | -13
Cc1ccc2nc(N/N=C\c3ccc([N+](=O)[O-])o3)nc(-c3ccccc3)c2c1 | 3 | 3 | / | -2 | 80* | 53
COc1ccc(CCNC(=O)c2nn(C)c3c2CS(=O)(=O)c2ccccc2-3)cc1OC | / | -1 | -1 | 18 | -11 | 10
Oc1cccc(C(O)CNCc2ccc(-c3ccccc3)cc2)c1 (stereo unspecified) | 5 | 0 | 0 | 8 | 28 | 45
Cc1ccc(COc2ccccc2-c2cc(C(=O)N/N=C/c3cccnc3)[nH]n2)cc1 | 4 | 2 | 4 | 0 | 32 | 78*
OCCNCC(O)Cn1c2ccccc2c2ccccc21 (stereo unspecified) | 1 | -1 | 3 | 3 | -12 | 18
O=c1cc(-c2c(F)c(F)c(F)c(F)c2F)oc2c(F)c(F)c(F)c(F)c12 | / | 2 | 107* | 65 | 61* | 101*
O=C(CC1C(=O)NCCN1Cc1ccc(-c2ccccc2)cc1)NC1CCC1 (stereo unspecified) | / | 0 | 116* | -41 | -6 | 14
C=CCNc1ncnc2c1ncn2[C@H]1CN(CCOC)C[C@@H](CO)O1 | -6 | / | / | / | / | /

Screens as filed in PubChem.
